Data as given in ChEMBL document CHEMBL1122064, “Synthesis and biological evaluation of 17-[131I]iodo-9-telluraheptadecanoic acid, a potential imaging agent” (J Med Chem, 1982).

How the values were obtained:
Rattus norvegicus [1] = test: Distribution of radioactivity in brain of Fischer 344 female rat after 2 hr of intravenous administration; type: ADME, organism-based; details: in vivo
Procedure, shortened: (§1)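 Female Fischer 344 rats (10-12 weeks, 170-200 g) with food and water ad libitum. The 131I-labelled fatty acid was taken up in ethanol, added dropwise to stirred 6% BSA at 40 °C (final ethanol 10%), filtered, and injected into a lateral tail vein under ether. Rats were CO2-anaesthetised and killed; organs were excised, rinsed, blotted, weighed and Ge(Li)-counted. Results are mean (range) % injected dose/g.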

Rattus norvegicus [2] = test: Distribution of radioactivity in liver of Fischer 344 female rat after 6 hr of intravenous administration; type: ADME, organism-based; details: in vivo
Procedure, shortened: (§2)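 Female Fischer 344 rats, 10-12 weeks old, 170-200 g, fed ad libitum. The 131I-labelled fatty acid was dissolved in absolute ethanol, added dropwise to stirred 6% bovine serum albumin at 40 °C (final ethanol 10%), filtered, and injected into a lateral tail vein under ether anaesthesia. Organs were excised, rinsed, blotted and weighed, then counted by Ge(Li) analyzer as percent injected dose/g.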

Rattus norvegicus [3] = test: Distribution of radioactivity in kidneys of Fischer 344 female rat after 10 min of intravenous administration; type: ADME, organism-based, Kidney; details: in vivo; procedure, shortened: as §1
Rattus norvegicus [4] = test: Distribution of radioactivity in brain of Fischer 344 female rat after 4 days of intravenous administration; type: ADME, organism-based; details: in vivo, 96 h; procedure, shortened: as §1
Rattus norvegicus [5] = test: Distribution of radioactivity in kidneys of Fischer 344 female rat after 6 hr of intravenous administration; type: ADME, organism-based, Kidney; details: in vivo; procedure, shortened: as §1
Rattus norvegicus [6] = test: Distribution of radioactivity in blood of Fischer 344 female rat after 30 min of intravenous administration; type: ADME, organism-based; details: in vivo, 0.5 h
Rattus norvegicus [7] = test: Distribution of radioactivity in Thyroid of Fischer 344 female rat after 10 min of intravenous administration; type: ADME, organism-based; details: in vivo; procedure, shortened: as §1
Rattus norvegicus [8] = test: Distribution of radioactivity in liver of Fischer 344 female rat after 4 of days intravenous administration; type: ADME, organism-based; details: in vivo; procedure, shortened: as §2
Rattus norvegicus [9] = test: Distribution of radioactivity in kidneys of Fischer 344 female rat after 4 days of intravenous administration; type: ADME, organism-based, Kidney; details: in vivo, 96 h; procedure, shortened: as §1
Rattus norvegicus [10] = test: Distribution of radioactivity in lungs of Fischer 344 female rat after 60 min of intravenous administration; type: ADME, organism-based, Lung; details: in vivo, 1 h
Procedure, shortened: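 Female Fischer 344 rats, 10-12 weeks, 170-200 g, fed ad libitum. The labelled fatty acid was given in 6% bovine serum albumin via a lateral tail vein under ether anaesthesia. Rats were killed by CO2 anaesthesia and cervical fracture; organs were excised, rinsed, blotted, weighed and counted by Ge(Li) analyzer. Results are mean percent injected dose/g with range.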

Rattus norvegicus [11] = test: Distribution of radioactivity in blood of Fischer 344 female rat after 4 days of intravenous administration; type: ADME, organism-based; details: in vivo, 96 h; procedure, shortened: as §1
Rattus norvegicus [12] = test: Distribution of radioactivity in brain of Fischer 344 female rat after 7 days of intravenous administration; type: ADME, organism-based; details: in vivo, 168 h; procedure, shortened: as §1
Rattus norvegicus [13] = test: Distribution of radioactivity in Thyroid of Fischer 344 female rat after 60 min of intravenous administration; type: ADME, organism-based; details: in vivo, 1 h; procedure, shortened: as §1
Rattus norvegicus [14] = test: Distribution of radioactivity in liver of Fischer 344 female rat after 7 of days intravenous administration; type: ADME, organism-based; details: in vivo; procedure, shortened: as §2
Rattus norvegicus [15] = test: Distribution of radioactivity in lungs of Fischer 344 female rat after 7 days of intravenous administration; type: ADME, organism-based, Lung; details: in vivo, 168 h; procedure, shortened: as §2
Rattus norvegicus [16] = test: Distribution of radioactivity in blood of Fischer 344 female rat after 6 hr of intravenous administration; type: ADME, organism-based; details: in vivo; procedure, shortened: as §1
Rattus norvegicus [17] = test: Distribution of radioactivity in lungs of Fischer 344 female rat after 24 hr of intravenous administration; type: ADME, organism-based, Lung; details: in vivo; procedure, shortened: as §2
Rattus norvegicus [18] = test: Distribution of radioactivity in heart of Fischer 344 female rat after 60 min of intravenous administration; type: ADME, organism-based; details: in vivo, 1 h
Rattus norvegicus [19] = test: Distribution of radioactivity in blood of Fischer 344 female rat after 2 hr of intravenous administration; type: ADME, organism-based; details: in vivo; procedure, shortened: as §1
Rattus norvegicus [20] = test: Distribution of radioactivity in brain of Fischer 344 female rat after 2 min of intravenous administration; type: ADME, organism-based; details: in vivo; procedure, shortened: as §1
Rattus norvegicus [21] = test: Distribution of radioactivity in liver of Fischer 344 female rat after 2 hr of intravenous administration; type: ADME, organism-based; details: in vivo; procedure, shortened: as §1
Rattus norvegicus [22] = test: Distribution of radioactivity in heart of Fischer 344 female rat after 2 min of intravenous administration; type: ADME, organism-based; details: in vivo; procedure, shortened: as §1
Rattus norvegicus [23] = test: Distribution of radioactivity in blood of Fischer 344 female rat after 2 min of intravenous administration; type: ADME, organism-based; details: in vivo; procedure, shortened: as §1
Rattus norvegicus [24] = test: Distribution of radioactivity in liver of Fischer 344 female rat after 10 min of intravenous administration; type: ADME, organism-based; details: in vivo; procedure, shortened: as §1
Rattus norvegicus [25] = test: Distribution of radioactivity in Thyroid of Fischer 344 female rat after 2 hr of intravenous administration; type: ADME, organism-based; details: in vivo; procedure, shortened: as §1
Rattus norvegicus [26] = test: Distribution of radioactivity in heart of Fischer 344 female rat after 2 hr of intravenous administration; type: ADME, organism-based; details: in vivo; procedure, shortened: as §1
Rattus norvegicus [27] = test: Distribution of radioactivity in Thyroid of Fischer 344 female rat after 24 hr of intravenous administration; type: ADME, organism-based; details: in vivo; procedure, shortened: as §1
Rattus norvegicus [28] = test: Distribution of radioactivity in kidneys of Fischer 344 female rat after 7 days of intravenous administration; type: ADME, organism-based, Kidney; details: in vivo, 168 h; procedure, shortened: as §1
Rattus norvegicus [29] = test: Distribution of radioactivity in Thyroid of Fischer 344 female rat after 4 days of intravenous administration; type: ADME, organism-based; details: in vivo, 96 h; procedure, shortened: as §1
Rattus norvegicus [30] = test: Distribution of radioactivity in lungs of Fischer 344 female rat after 2 hr of intravenous administration; type: ADME, organism-based, Lung; details: in vivo; procedure, shortened: as §2
Rattus norvegicus [31] = test: Distribution of radioactivity in brain of Fischer 344 female rat after 60 min of intravenous administration; type: ADME, organism-based; details: in vivo, 1 h; procedure, shortened: as §1

## O=C(O)CCCCCCCC[Te]CCCCCCCC[131I]
Rattus norvegicus [1]
  Distribution of radioactivity: 0.04 dose g-1
Rattus norvegicus [2]
  Distribution of radioactivity: 0.51 dose g-1
Rattus norvegicus [3]
  Distribution of radioactivity: 1.14 dose g-1
Rattus norvegicus [4]
  Distribution of radioactivity: < 0.007 dose g-1
Rattus norvegicus [5]
  Distribution of radioactivity: 0.36 dose g-1
Rattus norvegicus [6]
  Distribution of radioactivity: 0.72 dose g-1
Rattus norvegicus [7]
  Distribution of radioactivity: 12.1 dose g-1
Rattus norvegicus [8]
  Distribution of radioactivity: 0.02 dose g-1
Rattus norvegicus [9]
  Distribution of radioactivity: 0.03 dose g-1
Rattus norvegicus [10]
  Distribution of radioactivity: 0.75 dose g-1
Rattus norvegicus [11]
  Distribution of radioactivity: 0.02 dose g-1
Rattus norvegicus [12]
  Distribution of radioactivity: < 0.002 dose g-1
Rattus norvegicus [13]
  Distribution of radioactivity: 74.7 dose g-1
Rattus norvegicus [14]
  Distribution of radioactivity: 0.014 dose g-1
Rattus norvegicus [15]
  Distribution of radioactivity: 0.031 dose g-1
Rattus norvegicus [16]
  Distribution of radioactivity: 0.44 dose g-1
Rattus norvegicus [17]
  Distribution of radioactivity: 0.18 dose g-1
Rattus norvegicus [18]
  Distribution of radioactivity: 1.86 dose g-1
Rattus norvegicus [19]
  Distribution of radioactivity: 0.61 dose g-1
Rattus norvegicus [20]
  Distribution of radioactivity: 0.17 dose g-1
Rattus norvegicus [21]
  Distribution of radioactivity: 1.02 dose g-1
Rattus norvegicus [22]
  Distribution of radioactivity: 2.39 dose g-1
Rattus norvegicus [23]
  Distribution of radioactivity: 1.28 dose g-1
Rattus norvegicus [24]
  Distribution of radioactivity: 3.23 dose g-1
Rattus norvegicus [25]
  Distribution of radioactivity: 166 dose g-1
Rattus norvegicus [26]
  Distribution of radioactivity: 1.33 dose g-1
Rattus norvegicus [27]
  Distribution of radioactivity: 475 dose g-1
Rattus norvegicus [28]
  Distribution of radioactivity: 0.016 dose g-1
Rattus norvegicus [29]
  Distribution of radioactivity: 226 dose g-1
Rattus norvegicus [30]
  Distribution of radioactivity: 0.68 dose g-1
Rattus norvegicus [31]
  Distribution of radioactivity: 0.05 dose g-1
